Series [1] in a line: Stability in RPMI-1640 medium containing 10% heat inactivated fetal calf serum at pH 7.6 assessed as hydrolysis half life. Format: physicochemical. The note with it: cattle, RPMI-1640 medium with 10% heat-inactivated fetal calf serum. Put shortly:
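Stability in RPMI-1640 culture medium with 10% fetal calf serum heat-inactivated for 30 min at 56 °C (pH 7.6). Handled like the cell-extract incubations, with medium in place of extract; triester half-life and formyl-product formation followed by HPLC.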

Series [2] concerns Human immunodeficiency virus 2. Briefly: Antiviral activity against HIV2 in human wild type CEM/0 cellss. Format: functional, organism-based. The settings on record: Human immunodeficiency virus 2, CCRF-CEM. Put shortly:
(§1)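 Anti-HIV assay in T-lymphocytes: wild-type CEM/0 cells infected with HIV-1 or HIV-2, and thymidine kinase-deficient CEM/TK⁻ cells infected with HIV-2. Cells grown in RPMI-1640 with 10% heat-inactivated fetal calf serum. Read-out is the 50% effective concentration, given as the mean of two to three independent experiments.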

Series [3] can be described thus: Cytostatic activity against human wild type CEM/0 cellss. It is filed as cell-based, CCRF-CEM. The note with it: wild-type CEM/0 cells. Put shortly:
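Cytostatic activity on T-lymphocyte CEM cultures, reported as the 50% cytostatic concentration.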

A short description of series [4]: Stability in aqueous 25 mM phosphate buffer at pH 7.6 assessed as hydrolysis half life. Format: physicochemical. Put shortly: (§2)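 Chemical stability in aqueous 25 mM phosphate buffer at pH 7.3 or 7.6. Triester cleavage followed by HPLC; half-life refers to disappearance of the intact triester.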
Series [5] is described as follows: Stability in aqueous 25 mM phosphate buffer at pH 7.3 assessed as hydrolysis half life. Format: physicochemical. Put shortly:
as §2

In series [6] the test system is Human immunodeficiency virus 2. Description: Antiviral activity against HIV2 in thymidine kinase deficient human CEM/TK- cellss. Format: functional, organism-based. The note with it: Human immunodeficiency virus 2, CEM-TK(-). Put shortly:
as §1

For series [7], the system named is Human immunodeficiency virus 1. Description: Antiviral activity against HIV1 in human wild type CEM/0 cellss. Format: functional, organism-based. The note with it: Human immunodeficiency virus 1, CCRF-CEM. Put shortly: as §1
Series [8] has as its system Human immunodeficiency virus. Description: Antiviral activity against HIV. It is filed as functional, organism-based. The note with it: Human immunodeficiency virus 1. Put shortly: as §1
The nature of series [9]: Stability in human CEM cells extracts at pH 6.9 assessed as hydrolysis half life. It is filed as ADME, CCRF-CEM. The settings on record: CEM cell extracts. Put shortly:
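Enzymatic stability assay: triesters incubated in CEM cell extracts (pH 6.9) over varied incubation times. Acetic acid was not used to stop the reaction for acid-sensitive compounds. Samples analysed by HPLC to give the half-life of triester cleavage.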

The structures appear in SMILES notation. Where only a bound is given, the exact number is not on record here.

Take `Cc1cn([C@H]2C=C[C@@H](COP3(=O)OCc4cc(C=O)cc(C(C)(C)C)c4O3)O2)c(=O)[nH]c1=O` (stereo not given in full): the half-life (commonly the time in which the quantity being followed falls by half) in [1] was 1.5 h; in series [4] it was 1.1 h; in series [5] it was 1 h. Also, the results for the EC50 in series [2], in [6] and in series [7] were 1 µM, 15 µM and 0.39 µM, respectively. For the same compound, in series [3], the CC50 (in general, the concentration giving 50% cytotoxicity) turned out to be 33 µM.
Turning to `Cc1cc(C=O)cc2c1OP(=O)(OC[C@@H]1C=C[C@H](n3cc(C)c(=O)[nH]c3=O)O1)OC2` (stereo not given in full), the half-life was 0.7 h in series [1] and 0.35 h in series [4]. The results for the EC50 in [2], in series [6] and in series [7] were 1.27 µM, 4.5 µM and 0.45 µM, respectively. The compound also displayed a half-maximal cytotoxic concentration (CC50) in series [3] of 82 µM.
As to `Cc1cccc2c1OP(=O)(OC[C@@H]1C=C[C@H](n3cc(C)c(=O)[nH]c3=O)O1)OC2` (stereo not given in full), a half-maximal effect in [8] (EC50) was put at 0.1 µM. That is a sub-micromolar value.
Turning to `CC(=O)OC(OC(C)=O)c1cc2c(c(C(C)(C)C)c1)OP(=O)(OC[C@@H]1C=C[C@H](n3cc(C)c(=O)[nH]c3=O)O1)OC2` (stereo not given in full), the half-life in series [1] is 2.8 h; in series [9], 0.15 h; in series [4], 2.6 h; in [5] it was 7.9 h. Further, the EC50 (usually the concentration at which the effect is half-maximal) worked out at 0.8 µM in series [2], 0.78 µM in series [6] and 0.65 µM in series [7]. In series [3], this compound had a 50% cytotoxic concentration (CC50) of 19 µM.
Consider `CC(=O)OC(OC(C)=O)c1cc(C)c2c(c1)COP(=O)(OC[C@@H]1C=C[C@H](n3cc(C)c(=O)[nH]c3=O)O1)O2` (stereo not given in full), for which the half-life in [1] was 1.5 h; in series [4], 1.9 h. For the same compound, the results for the EC50 in series [2], in series [6] and in series [7] were 0.7 µM, 6.3 µM and 0.5 µM, respectively. For the same compound, half-maximal cytotoxicity in series [3] (CC50) was put at 44 µM.
For the compound `Cc1cn([C@H]2C=C[C@@H](CO[P@@]3(=O)OCc4cc(C(OC(=O)C(C)C)OC(=O)C(C)C)cc(C(C)(C)C)c4O3)O2)c(=O)[nH]c1=O`, the half-life was 4.5 h in [1], 0.8 h in [9], 2.9 h in series [4] and 3.8 h in series [5]. In addition, the figures for the EC50 in series [2], in [6] and in series [7] were 1.9 µM, 3.6 µM and 0.89 µM, respectively. In series [3], this compound yielded a CC50 of 40 µM.
Take `CC(=O)OC(OC(C)=O)c1cc2c(c(C(C)(C)C)c1)O[P@](=O)(OC[C@@H]1C=C[C@H](n3cc(C)c(=O)[nH]c3=O)O1)OC2`: the half-life is 2.9 h in series [1], 0.3 h in series [9], 2.7 h in series [4] and 7.9 h in series [5]. Besides, the half-maximal effective concentration (EC50) was 0.75 µM in series [2], 0.29 µM in series [6] and 0.54 µM in series [7]. Further, the CC50 in series [3] is 17 µM.
In the case of `CC(=O)OC(OC(C)=O)c1cc2c(c(C(C)(C)C)c1)O[P@@](=O)(OC[C@@H]1C=C[C@H](n3cc(C)c(=O)[nH]c3=O)O1)OC2`, the half-life was 2.8 h in [1], 0.15 h in series [9], 2.4 h in series [4] and 8.3 h in series [5]. The EC50 in [2] was 0.84 µM; in [6], 3.9 µM; in series [7] it was 1.1 µM. Also, the midpoint of cytotoxicity in series [3], the CC50, lay at 51 µM.
With `Cc1cn([C@H]2C=C[C@@H](CO[P@@]3(=O)OCc4cc(C=O)cc(C(C)(C)C)c4O3)O2)c(=O)[nH]c1=O`, the half-life in [1] is 1.6 h; in [4], 0.3 h; in series [5], 1 h. The figures for the EC50 in [2], in [6] and in [7] were 1.4 µM, 10 µM and 0.81 µM, respectively. For the same compound, in series [3], the midpoint of cytotoxicity, the CC50, lay at 41 µM.
On to `Cc1cn([C@H]2C=C[C@@H](CO[P@]3(=O)OCc4cc(C=O)cc(C(C)(C)C)c4O3)O2)c(=O)[nH]c1=O`, for which the half-life in series [1] was 1.7 h; in [4], 1.3 h; in series [5], 1.3 h. For the same compound, the EC50 in series [2] amounted to 0.69 µM; in series [6], 2.6 µM; in series [7] it was 0.16 µM. The same compound returned a CC50 in [3] of 27 µM.
Turning to `Cc1cn([C@H]2C=C[C@@H](COP3(=O)OCc4cc(C(C)(C)C)ccc4O3)O2)c(=O)[nH]c1=O` (stereo not given in full), the half-life in series [5] was 7.2 h.
Take `Cc1cc(C=O)c2c(c1)COP(=O)(OC[C@@H]1C=C[C@H](n3cc(C)c(=O)[nH]c3=O)O1)O2` (stereo not given in full): the figures for the half-life in series [1], in [4] and in [5] were 0.3 h, 0.3 h and 0.25 h, respectively. Moreover, the EC50 in series [2] came out at 1.4 µM; in series [6] it was 29 µM; in series [7] it was 3.6 µM. Further, the CC50 in [3] worked out at 29 µM.
Consider `CC(=O)OC(OC(C)=O)c1cc(C)cc2c1OP(=O)(OC[C@@H]1C=C[C@H](n3cc(C)c(=O)[nH]c3=O)O1)OC2` (stereo not given in full), for which the half-life is 1.5 h in series [1], 0.25 h in [9], 1.1 h in series [4] and 3.2 h in series [5]. Moreover, the EC50 was determined as 1 µM in series [2], 6.5 µM in [6] and 0.52 µM in series [7]. Further, the CC50 in series [3] stood at 19 µM.
In the case of `Cc1cc(C(OC(=O)C(C)C)OC(=O)C(C)C)cc2c1OP(=O)(OC[C@@H]1C=C[C@H](n3cc(C)c(=O)[nH]c3=O)O1)OC2` (stereo not given in full), the half-life in series [1] is 1.6 h; in series [9] it was 0.5 h; in series [4], 1.1 h; in [5], 1.3 h. The concentration giving a half-maximal response (EC50) in series [2] is 0.95 µM; in [6], > 10 µM; in [7] it was 1.6 µM. Besides, the CC50 in [3] was 20 µM.
As to `Cc1cn([C@H]2C=C[C@@H](CO[P@]3(=O)OCc4cc(C(OC(=O)C(C)C)OC(=O)C(C)C)cc(C(C)(C)C)c4O3)O2)c(=O)[nH]c1=O`, the half-life in series [1] is 5.7 h; in [9] it was 1 h; in [4] it was 2.5 h; in series [5], 3.3 h. The half-maximal effective concentration (EC50) in [2] amounted to 0.85 µM; in series [6] it was 1.4 µM; in [7], 0.72 µM. Further, the midpoint of cytotoxicity in series [3], the CC50, lay at 14 µM.
In the case of `Cc1cn([C@H]2C=C[C@@H](COP3(=O)OCc4cc(C(OC(=O)C(C)C)OC(=O)C(C)C)cc(C(C)(C)C)c4O3)O2)c(=O)[nH]c1=O` (stereo not given in full), the half-life in series [1] is 5.9 h; in series [9], 1 h; in series [4], 2.7 h; in series [5], 3.5 h. Further, the results for the EC50 in [2], in [6] and in series [7] were 2 µM, 2.4 µM and 0.53 µM, respectively. This compound registered a CC50 in [3] of 20 µM.
For `Cc1cn([C@H]2C=C[C@@H](COP3(=O)OCc4cc(C(C)(C)C)cc(C=O)c4O3)O2)c(=O)[nH]c1=O` (stereo not given in full), the half-life in series [1] is 0.3 h; in series [4] it was 0.1 h; in [5], 0.25 h. Moreover, the EC50 in [2] is 1 µM; in series [6], 5.1 µM; in series [7] it was 0.99 µM. The same compound gave a half-maximal cytotoxic concentration (CC50) in series [3] of 8.8 µM.
Take `CC(=O)OC(OC(C)=O)c1cc(C(C)(C)C)cc2c1OP(=O)(OC[C@@H]1C=C[C@H](n3cc(C)c(=O)[nH]c3=O)O1)OC2` (stereo not given in full): the half-life in [1] was 1.9 h; in [9] it was < 0.1 h; in series [4] it was 1.2 h; in [5] it was 3.7 h. For the same compound, the half-maximal effective concentration (EC50) turned out to be 1 µM in series [2], 7.3 µM in [6] and 0.72 µM in [7]. This compound displayed a CC50 in series [3] of 7.9 µM.
For `Cc1cn([C@H]2C=C[C@@H](CO)O2)c(=O)[nH]c1=O` [STAVUDINE], the EC50 in [2] was found to be 1.9 µM; in series [6], 62 µM; in [7] it was 0.86 µM. In addition, half-maximal cytotoxicity in series [3] (CC50) was put at 182 µM.

The values are drawn from ChEMBL document CHEMBL1142496, “Studies on enzyme-cleavable dialkoxymethyl-cyclosaligenyl-2',3'-dideoxy-2',3'-didehydrothymidine monophosphates” (J Med Chem, 2008).
